Results pooled from the literature.
Each line is one published result; the experiments were not run side by side.
Target: Testis-specific serine/threonine-protein kinase 2 (TSSK2, Homo sapiens, UniProt Q96PF2)
Residues used in one study (Q96PF2 1-358): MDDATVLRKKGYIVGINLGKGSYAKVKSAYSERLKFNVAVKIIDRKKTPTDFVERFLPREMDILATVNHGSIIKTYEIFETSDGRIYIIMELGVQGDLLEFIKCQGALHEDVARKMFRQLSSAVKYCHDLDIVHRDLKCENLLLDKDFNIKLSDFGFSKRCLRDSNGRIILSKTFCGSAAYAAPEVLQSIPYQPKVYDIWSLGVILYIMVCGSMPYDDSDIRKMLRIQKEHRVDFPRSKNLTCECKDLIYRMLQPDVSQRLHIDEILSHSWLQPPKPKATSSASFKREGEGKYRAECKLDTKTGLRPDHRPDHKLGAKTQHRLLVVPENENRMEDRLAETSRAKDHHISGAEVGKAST

| SMILES | read-out | mode | technique | tested at | quantity | value |
| --- | --- | --- | --- | --- | --- | --- |
| CN1CC(Oc2cnc(C#N)cc2-c2ccn3nc(NC(=O)C4CC4)cc3c2)C1 | enzyme activity | inhibitor |  | 1 µM | inhibition | 0% |
| O=C1Nc2ccc(Cl)cc2C1=Cc1cc(Cl)c(O)c(Cl)c1 | cell-free assay |  |  | 0.5 µM | remaining signal | 94.4% |
| CCCS(=O)(=O)Nc1ccc(F)c(C(=O)c2c[nH]c3ncc(-c4ccc(Cl)cc4)cc23)c1F | enzyme activity | inhibitor |  | 1 µM | inhibition | < 10% |
| CCN(CC)CCNC(=O)c1c(C)[nH]c(/C=C2\C(=O)Nc3ccc(F)cc32)c1C | enzyme activity | inhibitor |  | 10 µM | inhibition | 54% |
| COc1cc2ncnc(Nc3ccc(Oc4ccccc4)cc3C)c2cc1OC | enzyme activity | inhibitor |  | 1 µM | inhibition | -1% |
| COc1cc(Cl)c(C(=O)N[C@@H](CN[C@H]2CC[C@@H](N)CC2)Cc2ccc(C#N)cc2)cc1-c1ccc(CN[C@H](C)c2ccc(C)cc2)o1 | enzyme activity | inhibitor |  | 1 µM | remaining activity | 101% |
| CC(C)(C)c1nc2c(s1)c1nc(N)ncc1c1ccc(NS(=O)(=O)c3c(F)cccc3F)c(F)c12 | enzyme activity | inhibitor | radiometric | 1 µM | remaining activity | 95% |
| Cc1cnc(NC2CCOCC2)nc1-n1cnc(C(=O)NC(CN)c2cc(F)cc(Cl)c2)c1 (stereo not shown) | enzyme activity | inhibitor | radiometric | 1 µM | remaining activity | 108% |
| CNC(=O)c1cc(Oc2ccc(NC(=O)Nc3ccc(Cl)c(C(F)(F)F)c3)cc2)ccn1 | enzyme activity | inhibitor |  | 0.3 µM | inhibition | -4% |
| O=C(Nc1cnn(-c2csc(C(=O)NC3COC3)c2)c1)Nc1c(F)cccc1Cl | enzyme activity | inhibitor |  | 5 µM | remaining activity | 95.1% |
| O=C1NC(=O)c2cc(Nc3ccc(F)cc3)c(Nc3ccc(F)cc3)cc21 | cell-free assay |  |  | 0.5 µM | remaining signal | 97.2% |
| Cc1sc(C(=O)NC2COC2)cc1-n1cc(NC(=O)Nc2c(F)cccc2Cl)cn1 | enzyme activity | inhibitor |  | 10 µM | remaining activity | 84.7% |
| Cc1ccc(Nc2nccc(N(C)c3ccc4c(C)n(C)nc4c3)n2)cc1S(N)(=O)=O | enzyme activity | inhibitor |  | 10 µM | inhibition | 5% |
